Source: publication PMC4348351 (Pest management science, 2014)

How the values were obtained:
[1] = system: Anopheles albimanus AChE (An.aAChE); assay: AChE inhibition, Ellman assay, An.aAChE; assay type: biochemical; conditions: SR = IC50 of mosquito AChE/IC50 of An. gambiae
[2] = system: Anopheles quadrimaculatus AChE (An.qAChE); assay: AChE inhibition, Ellman assay, An.qAChE; assay type: biochemical; conditions: SR = IC50 of mosquito AChE/IC50 of An. gambiae
[3] = target: Aedes aegypti AChE (Ae.aAChE) (Aedes aegypti, UniProt Q6A2E2); assay: AChE inhibition, Ellman assay, Ae.aAChE; assay type: biochemical; conditions: SR = IC50 of mosquito AChE/IC50 of An. gambiae
[4] = system: Aedes albopictus AChE (Ae.bAChE); assay: AChE inhibition, Ellman assay, Ae.bAChE; assay type: biochemical; conditions: SR = IC50 of mosquito AChE/IC50 of An. gambiae
[5] = system: Culex quinquefasciatus AChE (CqAChE); assay: AChE inhibition, Ellman assay, CqAChE; assay type: biochemical; conditions: SR = IC50 of mosquito AChE/IC50 of An. gambiae
[6] = system: Plutella xylostella AChE (PxAChE); assay: AChE inhibition, Ellman assay, PxAChE; assay type: biochemical; conditions: for SR PxAChE: SR = IC50 of agricultural insect AChE/IC50 of An.gAChE
[7] = system: Ostrinia nubilalis AChE (OnAChE); assay: AChE inhibition, Ellman assay, OnAChE; assay type: biochemical; conditions: for SR OnAChE: SR = IC50 of agricultural insect AChE/IC50 of An.gAChE
[8] = target: Drosophila melanogaster AChE (DmAChE) (Drosophila melanogaster, UniProt P07140); assay: AChE inhibition, Ellman assay, DmAChE; assay type: biochemical; conditions: for SR DmAChE: SR = IC50 of agricultural insect AChE/IC50 of An.gAChE
[9] = system: Musca domestica AChE (MdAChE); assay type: biochemical; conditions: for SR MdAChE: SR = IC50 of agricultural insect AChE/IC50 of An.gAChE
[10] = system: Diaphorina citri AChE (DcAChE); assay: AChE inhibition, Ellman assay, DcAChE; assay type: biochemical; conditions: SR = IC50 of agricultural insect AChE/IC50 of An.gAChE
[11] = system: Apis mellifera AChE (Ap.mAChE); assay: AChE inhibition, Ellman assay, Ap.mAChE; assay type: biochemical; conditions: for SR Ap.mAChE: SR = IC50 of agricultural insect AChE/IC50 of An.gAChE
[12] = system: An. gambiae; assay: Topical toxicity bioassay, An. gambiae; assay type: in vivo, Anopheles gambiae; conditions: adult females, 24 hour mortality
Outline: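 Anopheline adults, chilled on ice for 1 min, received 200 nL of test compound in 95% ethanol on the abdomen via handheld microapplicator. Five doses × ten insects, three repeats, plus an ethanol-only control. Sugar water was freely available under netting.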

[13] = system: Ae. aegypti; assay: Topical toxicity bioassay, Ae. aegypti; assay type: in vivo, Aedes aegypti; conditions: adult females, 24 hour mortality
Outline: (§1)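 Adult mosquitoes were chilled on ice for 3 min, then 200 nL of test compound in 95% ethanol was applied to the abdomen by handheld microapplicator. Five doses, ten insects each, repeated three times, with an ethanol-only negative control. Insects were held under netting with free access to sugar water.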

[14] = system: Cu. quinquefasciatus; assay: Topical toxicity bioassay, Cu. quinquefasciatus; assay type: in vivo, Culex quinquefasciatus; conditions: adult females, 24 hour mortality
Outline: as §1

[15] = system: O. nubilalis; assay: Topical toxicity bioassay, O. nubilalis; assay type: in vivo, Ostrinia nubilalis; conditions: for SR (toxicity): Selectivity Ratio = O. nubilalis LD50/An. gambiae LD50; for LD50 (95% CI) O. nubilalis: topical, L2 larvae, 24 hour mortality
Outline: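 Lepidopteran larvae were ice-chilled for 3 min before 1 μL of test compound in 95% ethanol was applied to the abdomen with a handheld microapplicator. Five doses, ten larvae per dose, done three times, with an ethanol-only negative control. Food substrate was provided in netted containers.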

[16] = system: mosquito acetylcholinesterases; assay: AChE inhibition, statements across mosquito species; assay type: biochemical

## CNC(=O)Oc1cccc2c1OC(C)(C)O2 [Bendiocarb, bendiocarb]
[1]
  SR An.aAChE: 1.0
[2]
  SR An.qAChE: 0.8
[3]
  SR Ae.aAChE: 0.7
[4]
  SR Ae.bAChE: 0.8
[5]
  SR CqAChE: 1.2
[6]; IC50 ratio versus 1
  fold more potent than 1, PxAChE: 3 fold
[6]; IC50 ratio, 100 μM value used for 5
  fold more potent than 5, PxAChE: 461 fold
[6]
  SR PxAChE: 1.3
[6]; listed as bendiocarb
  SR PxAChE: ≤ 7
[7]; IC50 ratio versus 1
  fold more potent than 1, OnAChE: 8 fold
[7]; IC50 ratio versus 5
  fold more potent than 5, OnAChE: 243 fold
[7]
  SR OnAChE: 2
[8]; IC50 ratio versus propoxur
  fold more potent than propoxur, DmAChE: 3.9 fold
[8]
  SR DmAChE: 0.2
[9]; IC50 ratio versus propoxur
  fold more potent than propoxur, MdAChE: 2.6 fold
[9]
  SR MdAChE: 0.3
[10]
  SR DcAChE: 0.5
[11]; IC50 ratio versus propoxur
  fold difference in IC50 versus propoxur, Ap.mAChE: 19 fold
[11]
  SR Ap.mAChE: 0.3
[12]
  LD50 (95% CI) An. gambiae: 2 (1–4) aA ng/mg
[13]
  LD50 (95% CI) Ae. aegypti: 1 (0.5–3) aA ng/mg
[14]
  LD50 (95% CI) Cu. quinquefasciatus: 2 (1–4) aB ng/mg
[15]; LD50 ratio versus 1
  fold more toxic than 1, O. nubilalis: 24 fold
[15]
  SR (toxicity): 2
  LD50 (95% CI) O. nubilalis: 4 (2–6) aB ng/mg
[15]; listed as bendiocarb
  LD50 (95% CI) O. nubilalis: 4 ng/mg

## CNC(=O)Oc1cccc2c1OC(C)(C)C2 [Carbofuran, carbofuran]
[1]
  SR An.aAChE: 1.2
[2]
  SR An.qAChE: 0.9
[3]
  SR Ae.aAChE: 0.9
[4]
  SR Ae.bAChE: 1.0
[5]
  SR CqAChE: 2.3
[16]; IC50 ratio versus bendiocarb
  fold more active than bendiocarb, within each mosquito species: about 3 fold
[16]; IC50 ratio versus propoxur
  fold more potent than propoxur, within each mosquito species: approximately 10 fold

## CNC(=O)Oc1ccccc1OC(C)C [Propoxur]
[1]
  SR An.aAChE: 1.1
[2]
  SR An.qAChE: 1.0
[3]
  SR Ae.aAChE: 0.8
[4]
  SR Ae.bAChE: 0.8
[5]
  SR CqAChE: 1.1
[6]
  SR PxAChE: 7.5
[6]; listed as propoxur
  SR PxAChE: 7
[7]
  SR OnAChE: 15
[8]
  SR DmAChE: 0.2
[9]
  SR MdAChE: 0.3
[10]
  SR DcAChE: 2
[11]
  SR Ap.mAChE: 2
[12]
  LD50 (95% CI) An. gambiae: 3 (2–4) aA ng/mg
[13]
  LD50 (95% CI) Ae. aegypti: 3 (1–4) aA ng/mg
[14]
  LD50 (95% CI) Cu. quinquefasciatus: 8 (5–11) bA ng/mg
[15]
  SR (toxicity): 14
  LD50 (95% CI) O. nubilalis: 42 (34–49) cA ng/mg
